In article PMC8753134 (Research and Practice in Thrombosis and Haemostasis, 2022):
Counter-ions that a name gives are not always drawn. Like-named read-outs stand apart in the source and are kept apart here. No end group written: not given here.

Tests used:
[1] = type: in vitro ADME, human; details: spiked 1 ng/mL, 3 hours after sampling, absence of inhibitor, n = 3
[2] = cited from earlier work
[3] = test system: FXIIa and PKa (contact activation-mediated BK formation); experiment: Screening of serine protease inhibitors against artificial ex vivo BK formation; type: biochemical, human; details: citrate plasma; for BK levels after 4.5 hours: 4.5 hours after sampling, n = 3
Outline: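 Fresh blood in citrate, with serine protease inhibitors present singly (e.g., 2 mM AEBSF), then combinations of the most promising; uninhibited plasma as reference. BK was quantified by in-house LC-MS/MS immediately (reference value) and up to 4.5 h after sampling, given as relative abundance. Samples were analysed directly without long-term storage.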

For NCCCC[C@H](N)C(=O)N[C@@H](CCCN=C(N)N)C(=O)N1CCC[C@H]1C(=O)N1CCC[C@H]1C(=O)NCC(=O)N[C@@H](Cc1ccccc1)C(=O)N[C@@H](CO)C(=O)N1CCC[C@H]1C(=O)N[C@@H](Cc1ccccc1)C(=O)N[C@@H](CCCN=C(N)N)C(=O)O [KBK, Kallidin], the “change of spiked plasma kinin level” value [1] is listed as −100% and the half-life [2] is listed as under 1 min.
With CC(=O)N[C@@H](CC(C)C)C(=O)N[C@@H](CC(C)C)C(=O)N[C@H](C=O)CCCNC(=N)N [leupeptin, leupeptin hemisulfate] the “BK levels after 4.5 hours” value [3] was “BK levels were increased”.
For N=C(N)c1ccc2cc(OC(=O)c3ccc(N=C(N)N)cc3)ccc2c1 [nafamostat, nafamostat mesylate], the “BK levels after 4.5 hours” value [3] was “BK levels were increased”.
For RPPGF [BK‐(1‐5), Bradykinin 1–5], the half-life ([2]; inactive metabolite) is listed as “≈ 90 minutes”.
With RPPGFSP [BK‐(1‐7), Bradykinin 1–7] the “change of spiked plasma kinin level” value [1] was −65.7%.
For RPPGFSPFR [BK, Bradykinin], the half-life [2] is listed as under 1 min.
In the case of hexadimethrine bromide [HDMB], the “BK level as % of uninhibited plasma” value ([3]; tube prespiked with inhibitor, n = 3, LC-MS/MS) is reported as 0.4%.
